A short description of series [1]: Relative antioxidant activity assessed as resorcinol equivalents of hydroperoxyl scavenging activity at acidic pH by BR oscillating reaction method. In kind it is ADME. The method in brief:
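Briggs–Rauscher oscillating reaction: hydrogen peroxide, acidic iodate, malonic acid and Mn(II) catalyst at about pH 2, with hydroperoxyl radicals as the key intermediates.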

The test system of a further series is RAW264.7. As to the kind of experiment: Cytotoxicity against mouse RAW264.7 cells assessed as cell survival after 20 hrs by SRB assay. Particulars: for inhibition (INH): mouse, raw264.7, 20 h; call rule not given here.
Series [2] in a line: Cytotoxicity against mouse RAW264.7 cells assessed as cell survival at 50 uM after 15 mins by SRB assay. The following applies: read-out: Survival. In kind it is cell-based. The method in brief:
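RAW 264.7 cells were seeded at 1×10^5 per well and held 24 h at 37 °C in 5% CO2. They were then pretreated 15 min with serially diluted compound, followed by LPS (or no LPS) for a further 20 h. Medium was taken for the Griess assay, and cells were fixed with 10% TCA and stained with 0.4% SRB in 1% acetic acid. Bound dye was dissolved in 10 mM Tris and read at 515 nm. Survival is relative to LPS-treated control; two experiments in duplicate.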
For orientation: Sulforhodamine B stains cellular protein and so reports cell mass.

Series [3] can be described thus: Half life in human liver microsomes at 1 uM after 1 to 60 mins by UHPLC-MS/MS analysis. The class given is ADME, Microsome. In general terms: Liver microsomes are a subcellular fraction often used to study metabolism.
The subject of series [4] is Radical scavenging activity. Kind of series: Antioxidant activity in non-aqueous medium assessed as trolox equivalents of DPPH radical scavenging activity by spectrophotometry. In kind it is functional. The method in brief: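 DPPH radical decolorization by hydrogen-donating scavengers in MeOH or EtOH. Some values could not be determined where the compound's solution colour resembled the DPPH reagent, or where % inhibition versus concentration was not linear.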
(DPPH is a stable violet radical that fades when it is reduced.)

Series [5] has as its target NAD(P)H dehydrogenase [quinone] 1 (Mus musculus) (UniProt Q64669). Kind of series: Induction of quinone reductase-1 activity in mouse Hepa-1c1c7 cells assessed as concentration required to double induction activity by MTT assay. The class given is cell-based. The method in brief:
(§1)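 Hepa 1c1c7 murine hepatoma cells incubated with compounds at […]. Cells were permeabilized with digitonin and QR1 activity measured by MTT reduction to formazan at 595 nm, with a parallel crystal violet protein assay. IR is specific activity versus DMSO control; CD is the concentration doubling activity, determined only where IR >2. Two independent experiments in triplicate.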

A short description of series [6]: Cytotoxicity against human HEK293 cells assessed as cell survival at 50 uM. In kind it is cell-based. The following applies: read-out: Survival.
The target in series [7] is T1, Nitric oxide synthase, inducible (Mus musculus, UniProt P29477).
T1 sequence (P29477 whole entry): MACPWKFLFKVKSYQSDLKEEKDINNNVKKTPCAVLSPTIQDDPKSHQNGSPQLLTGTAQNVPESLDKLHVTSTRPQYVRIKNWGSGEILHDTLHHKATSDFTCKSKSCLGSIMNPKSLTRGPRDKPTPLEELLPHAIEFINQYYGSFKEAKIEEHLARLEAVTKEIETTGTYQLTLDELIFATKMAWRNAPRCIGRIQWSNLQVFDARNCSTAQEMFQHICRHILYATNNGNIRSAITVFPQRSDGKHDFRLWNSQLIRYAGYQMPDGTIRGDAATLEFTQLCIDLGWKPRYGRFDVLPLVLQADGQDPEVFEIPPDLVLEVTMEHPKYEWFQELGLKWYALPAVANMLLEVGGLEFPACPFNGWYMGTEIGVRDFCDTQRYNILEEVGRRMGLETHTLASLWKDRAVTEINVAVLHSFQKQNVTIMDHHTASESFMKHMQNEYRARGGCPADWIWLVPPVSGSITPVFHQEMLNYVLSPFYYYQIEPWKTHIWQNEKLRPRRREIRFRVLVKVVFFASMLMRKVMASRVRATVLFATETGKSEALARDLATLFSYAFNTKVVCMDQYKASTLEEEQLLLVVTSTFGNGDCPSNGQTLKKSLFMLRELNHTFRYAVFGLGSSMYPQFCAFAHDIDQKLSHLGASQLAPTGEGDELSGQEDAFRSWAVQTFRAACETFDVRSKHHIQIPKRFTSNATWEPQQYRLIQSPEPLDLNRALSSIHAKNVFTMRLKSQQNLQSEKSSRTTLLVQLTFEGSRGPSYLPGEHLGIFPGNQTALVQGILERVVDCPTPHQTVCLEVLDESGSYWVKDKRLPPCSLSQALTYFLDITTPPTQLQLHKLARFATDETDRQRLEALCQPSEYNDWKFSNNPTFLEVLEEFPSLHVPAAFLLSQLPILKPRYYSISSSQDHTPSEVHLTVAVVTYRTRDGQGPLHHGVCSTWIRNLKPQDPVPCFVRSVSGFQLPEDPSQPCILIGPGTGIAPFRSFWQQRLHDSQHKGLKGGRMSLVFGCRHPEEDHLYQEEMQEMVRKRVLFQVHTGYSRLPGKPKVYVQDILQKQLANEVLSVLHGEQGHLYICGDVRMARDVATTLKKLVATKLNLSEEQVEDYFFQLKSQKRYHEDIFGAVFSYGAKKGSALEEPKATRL
Kind of series: (§2) Inhibition of iNOS-mediated NO production in mouse RAW264.7 cells by Griess assay. In kind it is cell-based. The gist of the method: (§3)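 RAW 264.7 cells, 1×10^5 per well, held 24 h at 37 °C under 5% CO2. Nitrite in the medium was measured with Griess reagent (sulfanilamide/N-(1-naphthyl)ethylenediamine in H3PO4) at 540 nm against a sodium nitrite standard curve.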

The target in series [8] is T2, Nitric oxide synthase, inducible (Mus musculus) (UniProt P29477).
T2 sequence (whole entry): T1 sequence (P29477 whole entry)
The series is described as §2. In kind it is cell-based. The gist of the method: as §3

Series [9] addresses T3, Aromatase (Homo sapiens, UniProt P11511).
T3 sequence (P11511 whole entry): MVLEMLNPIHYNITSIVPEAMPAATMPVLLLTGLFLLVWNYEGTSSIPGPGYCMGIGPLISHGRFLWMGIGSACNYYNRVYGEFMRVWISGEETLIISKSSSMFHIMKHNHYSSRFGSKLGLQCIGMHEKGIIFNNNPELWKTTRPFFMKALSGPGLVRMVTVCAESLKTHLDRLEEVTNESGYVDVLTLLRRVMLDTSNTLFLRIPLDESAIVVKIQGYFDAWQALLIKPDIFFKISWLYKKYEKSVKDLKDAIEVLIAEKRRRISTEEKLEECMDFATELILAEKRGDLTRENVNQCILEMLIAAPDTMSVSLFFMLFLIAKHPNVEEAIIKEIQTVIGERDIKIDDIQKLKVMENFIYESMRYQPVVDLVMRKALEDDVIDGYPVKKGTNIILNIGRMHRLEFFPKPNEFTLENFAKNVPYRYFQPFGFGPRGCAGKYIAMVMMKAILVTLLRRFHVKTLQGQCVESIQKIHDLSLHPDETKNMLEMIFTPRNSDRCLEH
Kind of series: Inhibition of aromatase (unknown origin) using dibenzylfluorscein as substrate incubated with NADP+ for 10 mins prior to substrate addition measured after 30 mins by fluorescence assay.

Series [10] relates to HEK293. As to the kind of experiment: Inhibition of TNFalpha-induced nuclear factor-kappa-B activation in human HEK293 cells at 50 uM by luciferase reporter gene assay. In kind it is cell-based.
Series [11] has as its target NAD(P)H dehydrogenase [quinone] 1 (Mus musculus) (UniProt Q64669). Kind of series: Induction of quinone reductase-1 activity in mouse Hepa-1c1c7 cells expressing TAOc1BPrcI mutant assessed as induction ratio at 50 uM by MTT assay relative to DMSO control. The class given is cell-based.
Series [12] has as its target T2, Nitric oxide synthase, inducible (Mus musculus). Kind of series: Inhibition of iNOS-mediated NO production in mouse RAW264.7 cells at 50 uM by Griess assay. The class given is cell-based.
In series [13] the test system is Liver microsomes. Kind of series: Drug metabolism in human liver microsomes assessed as monooxygenated metabolite by UHPLC-MS/MS analysis. In kind it is ADME, Microsome. The gist of the method:
(§4)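 Microsomal incubations as for stability (1 mg/mL human liver microsomes, NADPH, 37 °C). Metabolites analysed by UHPLC-MS/MS with a 4.5 min gradient at 0.2 mL/min, recording product ion scans over m/z 100–300.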

Series [14] addresses T3, Aromatase. Kind of series: Inhibition of aromatase (unknown origin) using dibenzylfluorscein as substrate incubated with NADP+ for 10 mins prior to substrate addition at 50 uM measured after 30 mins by fluorescence assay. Particulars: 0.5 h. The method in brief: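 Compounds preincubated 10 min at 37 °C with an NADPH-regenerating system (2.6 mM NADP+, 7.6 mM glucose 6-phosphate, 0.8 U/mL G6PDH, 13.9 mM MgCl2, 1 mg/mL albumin; 50 mM K phosphate, pH 7.4). CYP19 enzyme with […] was added for 30 min at 37 °C. The reaction was stopped with 2 N NaOH and held 24 h at 37 °C, then fluorescence read at ex 485/em 530 nm.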

A short description of series [15]: Antioxidant activity assessed as trolox equivalents of ABTS radical scavenging activity at pH 7.4 by spectrophotometry. In kind it is functional. The gist of the method: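 TEAC run at pH 7.4; activity reported as mM equivalents of Trolox.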
For series [16], the target named is NAD(P)H dehydrogenase [quinone] 1 (Mus musculus) (UniProt Q64669). Kind of series: Induction of quinone reductase-1 activity in mouse Hepa-1c1c7 cells expressing BPrc1 mutant assessed as induction ratio at 50 uM by MTT assay relative to DMSO control. The class given is cell-based.
Chain of NAD(P)H dehydrogenase [quinone] 1 (Mus musculus) (Q64669 whole entry): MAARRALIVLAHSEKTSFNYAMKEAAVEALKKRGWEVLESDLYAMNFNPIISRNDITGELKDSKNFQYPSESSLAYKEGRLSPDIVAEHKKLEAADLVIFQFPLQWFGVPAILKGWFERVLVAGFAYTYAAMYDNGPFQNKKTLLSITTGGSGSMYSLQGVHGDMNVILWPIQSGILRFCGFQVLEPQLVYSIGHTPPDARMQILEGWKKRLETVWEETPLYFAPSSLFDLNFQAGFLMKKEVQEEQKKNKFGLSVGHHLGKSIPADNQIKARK
Series [17] shares this target. Kind of series: Induction of quinone reductase-1 activity in mouse Hepa-1c1c7 cells assessed as induction ratio at 50 uM by MTT assay relative to DMSO-treated control. In kind it is cell-based. The method in brief:
as §1

For series [18], the system named is HEK293. As to the kind of experiment: Cytotoxicity against human HEK293 cells assessed as reduction in cell survival. In kind it is cell-based. The method in brief:
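Same 293/NFkB-Luc cells under the NFkB assay conditions; cytotoxic IC50 taken as the concentration giving 50% cell survival.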

Series [19] can be described thus: Inhibition of TNFalpha-induced nuclear factor-kappa-B activation in human HEK293 cells at by luciferase reporter gene assay. The class given is cell-based. The method in brief:
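Stably transfected 293/NFkB-Luc cells seeded at 20 × 10^3 per well in DMEM with 10% FBS, penicillin/streptomycin and 2 mM L-glutamine for 48 h. Medium was then replaced and cells were given compounds in DMSO plus TNF-α 2 ng/mL (0.14 nM) for 6 h. Cells were lysed and luciferase luminescence read; IC50 is the concentration halving TNF-α-activated activity; […]. Mean ± SD of two experiments in duplicate.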

Series [20] deals with Liver microsomes. As to the kind of experiment: Drug metabolism in human liver microsomes assessed as monooxygenated metabolite after 1.9 mins by UHPLC-MS/MS analysis. In kind it is ADME, Microsome. Particulars: 114 s. The gist of the method: as §4

Turning to `O=c1c(-c2ccc(O)cc2)coc2c([C@@H]3O[C@H](CO)[C@@H](O)[C@H](O)[C@H]3O)c(O)ccc12` [PUERARIN], the Activity in [1] stood at 0.192 µM.
As for `Cc1cn2cc(-c3ccc(O)c(O)c3O)nc2s1`, the “inhibition (INH)” value with RAW264.7 is given as “Dose-dependent effect”. In [2], the viability at 0.25 h, 50 µM came out at 52.3%. Besides, the half-life – broadly, how long it takes for the measured level to halve – at 1 µM in [3] was 11.2 min. In addition, the results for the Activity in series [4], in [15] and in series [1] were 1.38 µM, 3.06 µM and 0.14 µM, respectively. In series [5], the CD was found to be 24.6 µM. For the same compound, the viability at 50 µM in [6] was found to be 34.3%. Also, the IC50 (in general, the concentration at which inhibition is half-maximal) in [7] worked out at 6.8 µM; against Aromatase [9], 3.2 µM; with HEK293 [18], 21.2 µM; in series [19], 0.53 µM. In addition, the inhibition (as a rule, the relative decrease from the control value, in per cent) in series [8] is “Dose-dependent effect”; in the series with HEK293 [10], 97.5%; in [12], 98.8%. For the same compound, the Ratio in series [11] was determined as 0.2; in series [16], 1.2; in [17], 2.03. Also, the Drug metabolism result with Liver microsomes [13] is on record as “Active”. This compound also displayed an inhibition at 50 µM on Aromatase [14] of 99.6%.
On to `O=c1c(O)c(-c2ccc(O)c(O)c2)oc2cc(O)cc(O)c12`, for which the Activity in series [15] was 3.1 µM.
`CC(C)NCC(O)COc1cccc2ccccc12` (stereo unspecified) [PROPRANOLOL] yielded a half-life at 1 µM in series [3] of 20.8 min.
With `Oc1ccc(O)c(-c2cn3ccsc3n2)c1`, the IC50 was determined as 11.6 µM in the series on RAW264.7 (Mus musculus, RAW264.7, 20 h); 6.4 µM in [7]; 2.6 µM against Aromatase [9]; 46.5 µM in the series with HEK293 [18]; 2.24 µM in [19]. The “inhibition (INH)” value in the series with RAW264.7 is recorded as “Dose-dependent effect”. Moreover, in [2], the viability at 0.25 h, 50 µM is 48.2%. In [3], this compound yielded a half-life at 1 µM of 5.9 min. The Activity in series [4] was determined as 0.71 µM; in [15], 1.29 µM; in [1], 1.032 µM. Further, in [5], the CD amounted to 12.1 µM. Moreover, in series [6], the viability at 50 µM is 43.6%. Also, the inhibition result was “Dose-dependent effect” in [8], 91% in the series on HEK293 [10] and 97.7% in series [12]. Moreover, in the series on Liver microsomes [20], the Drug metabolism entry was “Active”. For the same compound, the figures for the Ratio in series [11], in series [16] and in series [17] were 0.3, 0.9 and 3.8, respectively. Also, at 50 µM the inhibition against Aromatase [14] was 98.6%.
With `Oc1cc(O)c2c(c1)O[C@@H](c1ccc(O)c(O)c1)[C@H](O)C2` [(-)-CATECHIN], the Activity in [1] amounted to 2.2 µM.
Regarding `Cc1ccc(S(=O)(=O)N[C@@H](Cc2ccccc2)C(=O)CCl)cc1` [TPCK], the IC50 in series [19] worked out at 3.8 µM.

For the origin of these results see ChEMBL document CHEMBL2429861, “Chemopreventive and antioxidant activity of 6-substituted imidazo[2,1-b]thiazoles” (Eur J Med Chem, 2013).
